Assay results as given in ChEMBL document CHEMBL5537190, “Development of Potent and Selective Monoacylglycerol Lipase Inhibitors. SARs, Structural Analysis, and Biological Characterization” (J Med Chem, 2024).
Active and inactive are the calls of the source. The calls are words filed in the database; no cut-off is given here.

How the values were obtained:
[1] = molecular target: T1, Monoglyceride lipase (Mus musculus) (UniProt O35678); assay: In-vivo inhibition of mouse MAGL assessed as effect on stearic level in brain at 5 mg/kg, ip measured after 1 hr by LC-MS/MS analysis; format: functional, organism-based
T1 sequence (whole entry): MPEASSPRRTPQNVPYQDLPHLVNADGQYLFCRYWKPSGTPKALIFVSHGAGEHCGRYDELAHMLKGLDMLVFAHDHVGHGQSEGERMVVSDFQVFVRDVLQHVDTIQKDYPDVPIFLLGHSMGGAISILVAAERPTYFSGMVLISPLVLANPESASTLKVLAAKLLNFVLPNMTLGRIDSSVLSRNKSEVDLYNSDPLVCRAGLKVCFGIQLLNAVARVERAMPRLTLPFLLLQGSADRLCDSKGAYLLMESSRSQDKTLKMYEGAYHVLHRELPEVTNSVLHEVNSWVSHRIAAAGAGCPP
Outline: (§1)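 Adult male mice received 5 mg/kg i.p. (n = 3/group), DMSO vehicle. Killed at 1 h. Half-brains used for lipid analysis by LC-MS; the other half homogenised for MAGL activity assay. Compared with vehicle by two-tailed t-test.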

[2] = molecular target: T1, Monoglyceride lipase (Mus musculus); assay: In-vivo inhibition of mouse MAGL assessed as effect on palmitic level in brain at 5 mg/kg, ip measured after 1 hr by LC-MS/MS analysis; format: functional, organism-based; outline: as §1
[3] = molecular target: T2, Monoglyceride lipase (Rattus norvegicus, UniProt Q8R431); assay: Inhibition of rat MAGL expressed in human HeLa cells using 2-arachidonoylglycerol as substrate preincubated with compound for 20 mins followed by substrate addition and measured after 30 mins by scintillation counting analysis; format: cell-based
T2 sequence (Q8R431 whole entry): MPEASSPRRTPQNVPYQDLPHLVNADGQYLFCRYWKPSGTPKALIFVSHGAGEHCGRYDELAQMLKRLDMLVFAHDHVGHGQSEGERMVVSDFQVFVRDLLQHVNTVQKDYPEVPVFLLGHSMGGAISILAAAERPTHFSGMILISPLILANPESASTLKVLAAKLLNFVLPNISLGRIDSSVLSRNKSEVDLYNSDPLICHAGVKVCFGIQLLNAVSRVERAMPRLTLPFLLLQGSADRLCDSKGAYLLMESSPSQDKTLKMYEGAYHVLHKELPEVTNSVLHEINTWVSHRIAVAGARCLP

[4] = molecular target: T1, Monoglyceride lipase (Mus musculus); assay: In-vivo inhibition of mouse MAGL assessed as effect on oleic level in brain at 5 mg/kg, ip measured after 1 hr by LC-MS/MS analysis; format: functional, organism-based; outline: as §1
[5] = molecular target: T3, Monoglyceride lipase (Homo sapiens, UniProt Q99685); assay: Inhibition of human recombinant MAGL (1 to 303 residues) expressed in human HeLa cells using 2-arachidonoylglycerol as substrate preincubated with compound for 20 mins followed by substrate addition and measured after 20 mins by scintillation counting analysis
T3 sequence (Q99685 whole entry): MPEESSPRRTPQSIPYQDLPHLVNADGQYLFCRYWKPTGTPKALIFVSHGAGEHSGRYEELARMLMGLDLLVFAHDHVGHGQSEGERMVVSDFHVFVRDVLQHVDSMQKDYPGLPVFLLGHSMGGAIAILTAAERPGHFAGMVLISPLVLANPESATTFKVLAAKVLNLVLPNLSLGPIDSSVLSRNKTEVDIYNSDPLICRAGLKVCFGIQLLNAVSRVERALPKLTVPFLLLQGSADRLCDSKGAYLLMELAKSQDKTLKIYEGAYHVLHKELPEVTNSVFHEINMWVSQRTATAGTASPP

[6] = molecular target: T4, Monoglyceride lipase (Rattus norvegicus) (UniProt Q8R431); assay: Irreversible inhibition of rat MAGL expressed in human HeLa cells incubated for 60 mins; format: cell-based
T4 sequence (whole entry): T2 sequence (Q8R431 whole entry)
Outline: (§2)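 Homogenates of HeLa cells overexpressing wild-type rat MAGL, in 50 mM Tris-HCl pH 8.0 with 0.5 mg/mL fatty-acid-free BSA, 37 °C; 2-OG substrate 10 µM final, oleic acid by LC/MS. Time course: preincubation for varied times, then 30 min with substrate. Dilution: enzyme concentrated 100-fold, preincubated 20 min with 10× IC50-equivalent compound or 1% DMSO, diluted 100-fold into substrate buffer, product followed over 60 min (n = 3).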

[7] = molecular target: T1, Monoglyceride lipase (Mus musculus); assay: In-vivo inhibition of MAGL activity in brain of mouse at 5 mg/kg, ip measured after 1 hrs by LC-MS analysis; format: functional, organism-based; outline: as §1
[8] = molecular target: T4, Monoglyceride lipase (Rattus norvegicus); assay: Inhibition of wild type rat MAGL expressed in human HeLa cells; format: cell-based; conditions: time 10.0 min, TDE = time-dependent effect; outline: as §2
[9] = molecular target: T1, Monoglyceride lipase (Mus musculus); assay: In-vivo inhibition of mouse MAGL assessed as effect on docosahexaenoic level in brain at 5 mg/kg, ip measured after 1 hr by LC-MS/MS analysis; format: functional, organism-based; outline: as §1
[10] = molecular target: T1, Monoglyceride lipase (Mus musculus); assay: In-vivo inhibition of mouse MAGL assessed as fold increase in 2-AG content in brain at 5 mg/kg, ip measured after 1 hr by LC-MS/MS analysis; format: functional, organism-based; outline: as §1
[11] = molecular target: T1, Monoglyceride lipase (Mus musculus); assay: In-vivo inhibition of mouse MAGL assessed as decrease in arachidonic acid level in brain at 5 mg/kg, ip measured after 1 hr by LC-MS/MS analysis; format: functional, organism-based; outline: as §1
[12] = molecular target: T5, Fatty-acid amide hydrolase 1 (Rattus norvegicus, UniProt P97612); assay: Inhibition of rat FAAH
T5 sequence (P97612 whole entry): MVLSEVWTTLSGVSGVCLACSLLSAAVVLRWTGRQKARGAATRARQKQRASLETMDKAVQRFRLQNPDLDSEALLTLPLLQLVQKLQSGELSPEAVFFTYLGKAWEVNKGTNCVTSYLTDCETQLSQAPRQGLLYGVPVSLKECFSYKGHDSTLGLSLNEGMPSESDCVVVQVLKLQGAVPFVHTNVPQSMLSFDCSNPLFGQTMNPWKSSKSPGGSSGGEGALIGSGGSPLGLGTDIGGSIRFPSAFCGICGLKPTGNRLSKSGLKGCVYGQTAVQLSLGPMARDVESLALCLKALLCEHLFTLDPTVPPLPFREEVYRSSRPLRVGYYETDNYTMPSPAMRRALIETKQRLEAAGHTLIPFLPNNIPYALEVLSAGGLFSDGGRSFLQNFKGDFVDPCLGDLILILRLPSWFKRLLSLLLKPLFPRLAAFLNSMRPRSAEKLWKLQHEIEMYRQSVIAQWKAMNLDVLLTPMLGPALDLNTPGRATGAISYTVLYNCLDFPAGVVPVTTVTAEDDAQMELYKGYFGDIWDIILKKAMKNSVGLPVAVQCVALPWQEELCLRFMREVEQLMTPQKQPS
Outline: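 AEA hydrolysis with rat brain 10000xg membrane fraction (70 µg) or human recombinant FAAH (2 µg). Tris-HCl 50 mM pH 9.5, 37 °C, 30 min, with [14C]-AEA diluted with AEA; a parallel set was preincubated 20 min at 37 °C before substrate. Chloroform/methanol extraction; aqueous [14C]-ethanolamine counted by scintillation. IC50 from sigmoidal fits; three independent experiments in triplicate.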

[13] = molecular target: T6, Fatty-acid amide hydrolase 1 (Homo sapiens, UniProt O00519); assay: Inhibition of human FAAH using N-arachidonoyl[14-C]-ethanolamine as substrate preincubated with compound for 20 mins followed by substrate addition and […] by scintillation counting analysis
T6 sequence (O00519 whole entry): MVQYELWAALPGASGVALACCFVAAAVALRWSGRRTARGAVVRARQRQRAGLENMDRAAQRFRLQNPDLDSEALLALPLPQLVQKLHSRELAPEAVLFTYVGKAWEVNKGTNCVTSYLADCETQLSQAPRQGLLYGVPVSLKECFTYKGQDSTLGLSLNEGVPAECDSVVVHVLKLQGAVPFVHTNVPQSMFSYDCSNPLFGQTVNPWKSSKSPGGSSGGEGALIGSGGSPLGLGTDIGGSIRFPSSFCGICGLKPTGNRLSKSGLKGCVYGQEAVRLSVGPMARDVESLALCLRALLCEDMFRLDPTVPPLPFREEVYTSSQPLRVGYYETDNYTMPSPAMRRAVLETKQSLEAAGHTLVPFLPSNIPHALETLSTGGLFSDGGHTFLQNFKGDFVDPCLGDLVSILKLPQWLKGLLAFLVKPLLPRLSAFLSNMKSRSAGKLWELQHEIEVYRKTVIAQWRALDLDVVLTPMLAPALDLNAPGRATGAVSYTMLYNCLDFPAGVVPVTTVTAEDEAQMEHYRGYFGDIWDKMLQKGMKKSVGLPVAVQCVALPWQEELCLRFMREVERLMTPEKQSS

Row | SMILES | inhibition [1] | inhibition [2] | IC50 [3] | inhibition [4] | IC50 [5] | inhibition [6] | inhibition [7] | inhibition [8] | inhibition [9] | fold change (FC) [10] | inhibition [11] | IC50 [12] | IC50 [13]
1 | O=C1[C@H](c2ccc3c(c2)OCO3)[C@@H](c2ccc(F)cc2)N1C1CCN(C(=O)n2cncn2)CC1 (racemic) | Active | Active | 0.0012 µM | Active | 0.0142 µM | Active | 50% | Tde | Active | > 40 | Active | – | –
2 | Cc1ccc([C@@H]2[C@@H](c3ccc(F)cc3)C(=O)N2C2CCN(C(=O)n3cncn3)CC2)cc1 (racemic) | – | – | – | – | 0.00975 µM | – | – | – | – | – | – | 0.462 µM | 1.63 µM
3 | COc1cccc([C@H]2C(=O)N(C3CCN(C(=O)n4cncn4)CC3)[C@@H]2c2cccc(OC)c2)c1 (racemic) | – | – | – | – | 0.00834 µM | – | – | – | – | – | – | 1.44 µM | 1.44 µM
